# Data as given in ChEMBL document CHEMBL4312003, “Optimization of biaryloxazolidinone as promising antibacterial agents against antibiotic-susceptible and antibiotic-resistant gram-positive bacteria” (Eur J Med Chem, 2020).
# What was measured:
# Staphylococcus aureus [1] = assay: Antibacterial activity against Staphylococcus aureus ATCC 29213 assessed as complete reduction in bacterial cell growth by CLSI protocol based broth liquid microdilution method; assay type: functional
# In short: (§1)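 Broth liquid microdilution per CLSI guidelines; isolates identified on an automated MicroScan system before testing. MIC taken as lowest concentration giving total inhibition of bacterial growth, reported in μg/mL. S. aureus ATCC29213 run as the control strain.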
# Enterococcus faecium [2] = assay: Antibacterial activity against vancomycin-resistant Enterococcus faecium assessed as complete reduction in bacterial cell growth by CLSI protocol based broth liquid microdilution method; assay type: functional; in short: as §1
# Staphylococcus aureus [3] = assay: Antibacterial activity against methicillin-sensitive Staphylococcus aureus assessed as complete reduction in bacterial cell growth by CLSI protocol based broth liquid microdilution method; assay type: functional; in short: as §1
# Staphylococcus aureus [4] = assay: Antibacterial activity against methicillin-resistant Staphylococcus aureus assessed as complete reduction in bacterial cell growth by CLSI protocol based broth liquid microdilution method; assay type: functional; in short: as §1
# Enterococcus faecalis [5] = assay: Antibacterial activity against linezolid-resistant Enterococcus faecalis assessed as complete reduction in bacterial cell growth by CLSI protocol based broth liquid microdilution method; assay type: functional; in short: as §1
# Staphylococcus aureus [6] = assay: Antibacterial activity against clinical isolates of methicillin-sensitive Staphylococcus aureus assessed as reduction in bacterial cell growth by CLSI protocol based broth microdilution method; assay type: functional; in short: as §1
# Enterococcus faecalis [7] = assay: Antibacterial activity against clinical isolates of linezolid-resistant Enterococcus faecalis assessed as complete reduction in bacterial cell growth by CLSI protocol based broth liquid microdilution method; assay type: functional; in short: as §1
# [8] = Stability in simulated gastric acid assessed as compound remaining at pH 1.2 incubated for 0.5 hrs; assay type: ADME; details: read-out: Stability
# [9] = Stability in simulated gastric acid assessed as compound remaining at pH 1.2 incubated for 1 hr; assay type: ADME; details: read-out: Stability
# Enterococcus faecium [10] = assay: Antibacterial activity against clinical isolates of vancomycin-resistant Enterococcus faecium assessed as complete reduction in bacterial cell growth by CLSI protocol based broth liquid microdilution method; assay type: functional; in short: as §1
# HepG2 = assay: Cytotoxicity against human HepG2 cells assessed as reduction in cell viability incubated for 48 hrs by MTT assay; assay type: cell-based; details: HepG2, 48 h
# In short: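 HepG2 cells were grown in RPMI1640 with 10% FBS and plated at about 4×10^4 cells/well in MEM. After 24 h at 37 °C in 5% CO2, compounds were added at the indicated final concentrations for 48 h. MTT was added (0.5 mg/mL final) for 4 h at 37 °C and the formazan dissolved in DMSO. Absorbance was read at 492 nm (630 nm reference). Each compound was tested three times; IC50 given as mean ± SD.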
# [11] = Stability in simulated gastric acid assessed as compound remaining at pH 1.2 incubated for 1.5 hrs; assay type: ADME; details: read-out: Stability
# [12] = Stability in simulated gastric acid assessed as compound remaining at pH 1.2 incubated for 2 hrs; assay type: ADME; details: read-out: Stability
SMILES,MIC (Staphylococcus aureus [1]) [µg/mL],MIC (Enterococcus faecium [2]) [µg/mL],MIC (Staphylococcus aureus [3]) [µg/mL],MIC (Staphylococcus aureus [4]) [µg/mL],MIC (Enterococcus faecalis [5]) [µg/mL],MIC (Staphylococcus aureus [6]) [µg/mL],MIC (Enterococcus faecalis [7]) [µg/mL],remaining at 0.5 h [8] [%],remaining at 1 h [9] [%],MIC (Enterococcus faecium [10]) [µg/mL],IC50 (HepG2) [µM],remaining at 1.5 h [11] [%],remaining at 2 h [12] [%]
CC(=O)NC[C@H]1CN(c2ccc(-c3ccc(/C=N/N4CC[S+]([O-])CC4)cn3)c(F)c2)C(=O)O1,2,2,2,1,2,–,–,–,–,–,–,–,–
CC(=O)NC[C@H]1CN(c2ccc(-c3ccc(/C=N/N4CCNCC4)c(O)c3)c(F)c2)C(=O)O1,0.5,0.25,0.25,0.25,0.25,–,–,–,–,–,–,–,–
COc1cc(-c2ccc(N3C[C@H](CNC(C)=O)OC3=O)cc2F)ccc1/C=N/N1CCSCC1,2,1,1,1,1,–,–,–,–,–,–,–,–
CC(=O)NC[C@H]1CN(c2ccc(-c3ccc(/C=N/N4CCN(C)CC4)c(O)c3)c(F)c2)C(=O)O1,0.125,0.25,0.12,0.125,0.25,0.5 to 1,1,69.8,35,1,> 25,12.2,5.3
CC(=O)NC[C@H]1CN(c2ccc(-c3ccc(/C=N/N4CCN(C)CC4)c(C)c3)c(F)c2)C(=O)O1,0.5,0.5,0.5,0.5,0.5,–,–,–,–,–,–,–,–
CC(=O)NC[C@H]1CN(c2ccc(-c3ccc(/C=N/N4CCSCC4)c(C(F)(F)F)c3)c(F)c2)C(=O)O1,2,2,2,2,2,–,–,–,–,–,–,–,–
COc1cc(-c2ccc(N3C[C@H](CNC(C)=O)OC3=O)cc2F)ccc1/C=N/N1CCOCC1,2,2,2,2,2,–,–,–,–,–,–,–,–
CC(=O)NC[C@H]1CN(c2ccc(-c3ccc(/C=N/N4CCCCC4)c(F)c3)c(F)c2)C(=O)O1,0.25,0.5,0.25,0.25,0.5,–,–,–,–,–,–,–,–
CC(=O)NC[C@H]1CN(c2ccc(-c3ccc(/C=N/N4CCSCC4)c(F)c3)c(F)c2)C(=O)O1,0.25,1,0.25,0.25,1,–,–,–,–,–,–,–,–
CC(=O)NC[C@H]1CN(c2ccc(-c3ccc(/C=N/N4CCNCC4)nc3)c(F)c2)C(=O)O1,0.5,0.5,1,0.5,0.5,–,–,–,–,–,–,–,–
CC(=O)NC[C@H]1CN(c2ccc(-c3ccc(/C=N/N4CCSCC4)cn3)c(F)c2)C(=O)O1,1,2,2,0.5,2,–,–,–,–,–,–,–,–
CC(=O)NC[C@H]1CN(c2ccc(-c3ccc(/C=N/N4CCS(=O)(=O)CC4)cn3)c(F)c2)C(=O)O1,2,1,1,1,1,–,–,–,–,–,–,–,–
CCC(=O)N1CCN(/N=C/c2ccc(-c3ccc(N4C[C@H](CNC(C)=O)OC4=O)cc3F)cc2O)CC1,0.25,0.25,0.25,0.25,0.25,1 to 2,1 to 2,–,–,1 to 2,–,–,–
CC(=O)NC[C@H]1CN(c2ccc(-c3ccc(/C=N/N4CCN(C)CC4)c(F)c3)c(F)c2)C(=O)O1,1,1,1,1,1,–,–,–,–,–,–,–,–
